# Measurements as given in ChEMBL document CHEMBL1134232, “Phenylcyclohexene and phenylcyclohexadiene substituted compounds having retinoid antagonist activity” (Bioorg Med Chem Lett, 2001).
# Legend:
# [1] = target: T1, Retinoic acid receptor alpha (Homo sapiens, UniProt P10276); experiment: Binding affinity towards retinoic acid receptor alpha was determined using [3H]ATRA (5 nM) as radioligand
# T1 sequence (P10276 whole entry): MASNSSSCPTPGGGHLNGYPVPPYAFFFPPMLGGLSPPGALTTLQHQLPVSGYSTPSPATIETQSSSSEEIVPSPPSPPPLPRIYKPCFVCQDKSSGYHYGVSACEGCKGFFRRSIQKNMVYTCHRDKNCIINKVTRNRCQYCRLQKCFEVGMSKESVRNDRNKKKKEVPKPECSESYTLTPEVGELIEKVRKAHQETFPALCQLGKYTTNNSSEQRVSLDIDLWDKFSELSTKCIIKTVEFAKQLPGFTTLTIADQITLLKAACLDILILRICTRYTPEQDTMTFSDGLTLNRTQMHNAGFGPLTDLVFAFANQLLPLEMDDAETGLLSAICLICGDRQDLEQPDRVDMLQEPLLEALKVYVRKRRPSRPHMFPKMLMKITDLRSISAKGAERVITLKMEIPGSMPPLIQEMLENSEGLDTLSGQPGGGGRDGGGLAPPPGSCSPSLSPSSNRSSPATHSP
# [2] = target: T1, Retinoic acid receptor alpha; experiment: Ability to inhibit TTNPB-induced transactivation at retinoic acid receptor alpha
# [3] = target: T2, Retinoic acid receptor beta (Homo sapiens, UniProt P10826); experiment: Ability to inhibit TTNPB-induced transactivation at retinoic acid receptor beta
# T2 sequence (P10826 whole entry): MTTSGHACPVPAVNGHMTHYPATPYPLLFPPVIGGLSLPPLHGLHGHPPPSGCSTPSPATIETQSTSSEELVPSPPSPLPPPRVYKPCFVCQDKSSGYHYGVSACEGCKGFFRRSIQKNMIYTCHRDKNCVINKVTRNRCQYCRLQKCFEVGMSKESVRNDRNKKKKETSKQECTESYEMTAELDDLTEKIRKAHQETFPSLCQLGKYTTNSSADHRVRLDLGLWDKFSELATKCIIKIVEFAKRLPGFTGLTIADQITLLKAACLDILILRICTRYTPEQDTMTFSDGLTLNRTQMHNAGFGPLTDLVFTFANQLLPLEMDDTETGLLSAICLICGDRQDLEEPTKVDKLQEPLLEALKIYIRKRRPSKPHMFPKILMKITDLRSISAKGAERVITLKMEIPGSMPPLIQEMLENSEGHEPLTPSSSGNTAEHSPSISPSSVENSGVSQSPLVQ
# [4] = target: T2, Retinoic acid receptor beta; experiment: Binding affinity towards retinoic acid receptor beta was determined using [3H]ATRA (5 nM) as radioligand
# [5] = target: T3, Retinoic acid receptor gamma (Homo sapiens, UniProt P13631); experiment: Binding affinity towards retinoic acid receptor gamma was determined using [3H]ATRA (5 nM) as radioligand
# T3 sequence (P13631 whole entry): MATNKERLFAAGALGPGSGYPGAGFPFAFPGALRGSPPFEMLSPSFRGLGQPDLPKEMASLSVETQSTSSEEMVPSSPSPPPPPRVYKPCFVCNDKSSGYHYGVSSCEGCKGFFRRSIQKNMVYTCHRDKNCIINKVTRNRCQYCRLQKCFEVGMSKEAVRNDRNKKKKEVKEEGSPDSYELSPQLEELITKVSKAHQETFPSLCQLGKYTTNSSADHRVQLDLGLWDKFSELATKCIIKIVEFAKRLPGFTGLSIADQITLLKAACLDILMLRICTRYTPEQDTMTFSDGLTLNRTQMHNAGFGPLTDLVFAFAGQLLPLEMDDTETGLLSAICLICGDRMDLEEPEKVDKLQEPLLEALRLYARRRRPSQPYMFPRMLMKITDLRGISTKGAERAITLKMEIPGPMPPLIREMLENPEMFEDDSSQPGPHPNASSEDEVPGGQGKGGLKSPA
# [6] = target: T3, Retinoic acid receptor gamma; experiment: Antagonist activity of TTNPB (10 nM) function at retinoic acid receptor gamma; assay type: functional
# Summary of the method: (§1)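 Transactivation assay run separately at RARα, RARβ and RARγ. Test compound is applied at varying concentrations against 10 nM TTNPB, held constant. Inhibition of TTNPB-driven transcriptional activation is measured, and IC50 is calculated as the half-maximal inhibition concentration.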
# [7] = target: T2, Retinoic acid receptor beta; experiment: Antagonist activity of TTNPB (10 nM) function at retinoic acid receptor beta; assay type: functional; summary of the method: as §1
# [8] = target: T1, Retinoic acid receptor alpha; experiment: Antagonist activity of TTNPB (10 nM) function at retinoic acid receptor alpha; assay type: functional; summary of the method: as §1
# [9] = target: T4, Retinoic acid receptor alpha (Homo sapiens) (UniProt P10276); experiment: Efficacy of TTNPB (10 nM) function at retinoic acid receptor alpha, antagonized at highest dose tested (10⁴ nM)
# T4 sequence (whole entry): T1 sequence (P10276 whole entry)
# Summary of the method: (§2)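 In the RAR transactivation assay with 10 nM TTNPB, efficacy is the percent of TTNPB transcriptional activity antagonized at the highest dose tested (10⁴ nM). Each receptor subtype is tested separately.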
# [10] = target: T5, Retinoic acid receptor beta (Homo sapiens) (UniProt P10826); experiment: Efficacy of TTNPB (10 nM) function at retinoic acid receptor beta (10 uM); summary of the method: as §2
# T5 sequence (whole entry): T2 sequence (P10826 whole entry)
# [11] = target: T6, Retinoic acid receptor gamma (Homo sapiens) (UniProt P13631); experiment: Efficacy of TTNPB (10 nM) function at retinoic acid receptor gamma (10 uM); summary of the method: as §2
# T6 sequence (whole entry): T3 sequence (P13631 whole entry)
# [12] = target: T3, Retinoic acid receptor gamma; experiment: Ability to inhibit TTNPB-induced transactivation at retinoic acid receptor gamma
Compound,Kd [1] [nM],EC50 [2] [nM],EC50 [3] [nM],Kd [4] [nM],Kd [5] [nM],IC50 [6] [nM],IC50 [7] [nM],IC50 [8] [nM],Efficacy [9] [%],Efficacy [10] [%],Efficacy [11] [%],EC50 [12] [nM]
CC1=C(/C=C/C#Cc2ccc(C(=O)O)cc2)C(C)(C)CCC1,135,435,7,20,190,–,–,–,–,–,–,–
Cc1ccc(C2=CCC(C)(C)c3ccc(C#Cc4ccc(C(=O)O)cc4)cc32)cc1,17,–,–,–,–,3,20,31,91,97,98,–
Cc1ccc(C2=C(/C=C/C#Cc3ccc(C(=O)O)cc3)C(C)(C)CCC2)cc1,–,–,–,–,–,5,22,210,93,92,96,–
CC1(C)CCCC(c2ccc(C(C)(C)C)cc2)=C1/C=C/C#Cc1ccc(C(=O)O)cc1,875,–,–,25,331,–,–,–,94,96,95,–
CC1(C)C=C(/C=C/C#Cc2ccc(C(=O)O)cc2)C(c2ccc(C(C)(C)C)cc2)=CC1,> 1000,–,–,87,> 1000,–,–,–,–,–,–,–
Cc1ccc(C2=CCC(C)(C)C=C2/C=C/C#Cc2ccc(C(=O)O)cc2)cc1,252,–,–,53,31,–,–,–,96,94,97,–
CC1(C)CCC(C)(C)c2cc(C/C=C/c3ccc(C(=O)O)cc3)ccc21,36,30,8,5,26,–,–,–,–,–,–,4
CCc1ccc(C2=C(/C=C/C#Cc3ccc(C(=O)O)cc3)C(C)(C)CCC2)cc1,–,–,–,–,–,3,40,220,97,96,95,–
